Converted amounts (≈) assume the structure as drawn.

For data set [1], the system named is Homo sapiens. Briefly: Clearance in healthy human at 500 mg, po administered as single dose. The conditions noted are these: in vivo.
For data set [2], the system named is Staphylococcus aureus. Briefly: Ratio of fAUC to MIC90 for methicillin-sensitive Staphylococcus aureus. The class given is functional. Put shortly:
(§1)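 Fasted healthy adults got a single oral 500 mg dose with 240 ml water. Plasma was sampled predose to 96 h and assayed by LC-MS/MS (5–5,000 ng/ml). Cmax was read from individual profiles, and AUC0-∞ came from linear trapezoid plus extrapolation. Free fraction was measured by ultrafiltration (30,000 MWCO) of 0.5 and 6 h plasma. Free exposure was divided by the isolate MIC90.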

In data set [3] the test system is Homo sapiens. Briefly: Clearance in healthy human at 1000 mg, po administered as single dose. The conditions noted are these: in vivo.
Data set [4] concerns Homo sapiens. As to the kind of experiment: Toxicity in healthy human assessed as occurrence of abdominal pain at 50 […], po. Format: organism-based, Abdomen. More on the design: route oral. The conditions noted are these: in vivo. In short, it runs like this:
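Double-blind, placebo-controlled single ascending oral dose; two placebo and six active subjects per cohort. Adverse events were recorded throughout the dosing period and at follow-up, with confinement to 96 h after dosing. Results are reported as number and percentage of subjects with the event (n/N × 100).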

In data set [5] the test system is Homo sapiens. As to the kind of experiment: Toxicity in healthy human assessed as occurrence of pruritus at 50 […], po. Format: organism-based. The arrangement: route oral. The conditions noted are these: in vivo.
The nature of data set [6]: Terminal phase elimination half-life in healthy human at 250 […], po administered single dose. Format: ADME, organism-based. More on the design: route oral. As to conditions: in vivo. Put shortly:
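After one fasted oral dose (six healthy subjects per cohort), plasma was sampled from 0.5 to 96 h and assayed by LC-MS/MS (LLOQ 5 ng/ml). λz came from least-squares regression on at least the last three log-concentration points, and t1/2 = 0.693/λz. Values are means (SD).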

The next data set concerns Streptococcus pneumoniae. As to the kind of experiment: Antimicrobial activity against penicillin-resistant Streptococcus pneumoniae. Format: functional.
Data set [7] has as its system Homo sapiens. Briefly: Terminal volume of distribution in healthy human at 125 mg, po administered as single dose. As to conditions: in vivo.
The nature of data set [8]: Clearance in healthy human assessed as recovery of unchanged drug in urine at 1500 […], po administered as single dose. The conditions noted are these: read-out: Recovered in urine. The arrangement: route oral. Format: ADME, organism-based. In short, it runs like this:
(§2)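 Healthy volunteers, six on drug per cohort, fasted 10 h and given one oral dose with 240 ml water, then fasted 4 h more. Urine was pooled over intervals from 0-2 to 72-96 h and stored at about −70°C. Drug was measured by solid-phase extraction and LC-MS/MS (LLOQ 200 ng/ml), giving the percent of dose recovered unchanged. Values are means (SD).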

Data set [9] is described as follows: Clearance in healthy human assessed as recovery of unchanged drug in urine at 25 […], po administered as single dose. The class given is ADME, organism-based. More on the design: route oral. The conditions noted are these: read-out: Recovered in urine. Put shortly:
as §2

Data set [10] has as its system Homo sapiens. Briefly: Toxicity in healthy human assessed as occurrence of ear pain at 125 […], po. The class given is organism-based. More on the design: route oral. The conditions noted are these: in vivo.
Data set [11] concerns Staphylococcus aureus. Briefly: Ratio of fCmax to MIC90 for methicillin-sensitive Staphylococcus aureus. Format: functional. In short, it runs like this:
as §1

Data set [12] relates to Homo sapiens. As to the kind of experiment: AUC (0 to infinity) in healthy human at 50 mg/kg, po administered as single dose. The class given is ADME, organism-based, Plasma. More on the design: time infinity, route oral. As to conditions: in vivo.

Broadly, the half-life is the time in which the quantity being followed falls by half. Higher therefore signals slow loss. By MIC90 is commonly meant the lowest concentration that inhibits either 90% of growth or 90% of the strains tested, depending on the study. A word on the AUC: it is the area under the concentration-time curve, a measure of exposure. With `COc1c(N2C[C@@H](C)C[C@H](N)C2)ccc2c(=O)c(C(=O)O)cn(C3CC3)c12` [NEMONOXACIN], the CL in the data set with Homo sapiens [1] was determined as 3.3 mL/min/kg; in the data set with Homo sapiens [3] it was 3.67 mL/min/kg. The results for the Ratio with Staphylococcus aureus [2] and with Staphylococcus aureus [11] were 227 and 24, respectively. The Activity is 0% in the data set on Homo sapiens [4], 17% in the data set on Homo sapiens [5] and 0% in the data set with Homo sapiens [10]. The compound further had a half-life in data set [6] of 10.9 h. The MIC90 against Streptococcus pneumoniae is 0.03 µg/mL (≈ 0.0808 µM). For the same compound, the Vbeta in the data set on Homo sapiens [7] stood at 3.38 L/kg. For the same compound, the values for the dose excreted in [8] and in data set [9] were 37.6% and 56.2%, respectively. In the data set on Homo sapiens [12], this compound had an AUC of 2990 ng·h/mL.

Source of the values: ChEMBL document CHEMBL1212766, “Dose escalation study of the safety, tolerability, and pharmacokinetics of nemonoxacin (TG-873870), a novel potent broad-spectrum nonfluorinated quinolone, in healthy volunteers” (Antimicrob Agents Chemother, 2010).
